The values that follow come from ChEMBL document CHEMBL1151741, “Aryl bis(diazeniumdiolates): potent inducers of S-glutathionylation of cellular proteins and their in vitro antiproliferative activities” (J Med Chem, 2008).

For orientation: pIC50 means the IC50 on a negative log10 scale, so that one unit is a factor of ten. One may read the TGI as the concentration giving total growth inhibition. A higher TGI goes with less potent growth arrest.

pIC50: −log10 of the molar value. The source made the active and inactive calls. No cut-off for these calls is given here.

The nature of experiment [1]: Nitric oxide release measured per mole of compound at pH 7.4 in presence of glutathione. The essentials:
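Compound stock was injected into 0.1 M phosphate buffer, pH 7.4, containing 4 mM GSH and 50 μM DTPA, sparged with inert gas. NO was followed by chemiluminescence at 37 °C until the signal returned to baseline (25 min – 5 h). The integrated curve gave mol NO per mol compound.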

The subject of experiment [2] is HL-60. The experiment is described as follows: Antiproliferative activity against human HL-60 cells after 72 hrs by MTT assay. The following applies: HL-60, 72 h. Type of experiment: functional, cell-based. The method in brief: (§1)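 Cells kept in RPMI 1640 with 10% fetal calf serum, penicillin/streptomycin and 2 mM glutamine at 37 °C, 5% CO2. Seeded at 10⁴ per well and grown 24 h. Increasing drug concentrations (from 10 mM DMSO stocks, diluted in PBS) were added for 72 h at 37 °C. Proliferation was read by MTT. Six repeats per concentration, at least two independent experiments. IC50 is 50% proliferation inhibition; TGI is total growth inhibition.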
(In general: Tetrazolium assays rely on reduction of a dye to a coloured formazan, in cell work by metabolically active cells.)

The test system of experiment [3] is HL-60. Kind of experiment: Induction of protein S-glutathionylation in human HL-60 cell lysate at 5 uM. It is filed as functional, cell-based. The method in brief: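 Equal numbers of HL-60 cells in complete RPMI medium were given 5 μM compound or a DMSO vehicle control. Cells were lysed in pH 7.2 Hepes/NP-40/deoxycholate buffer with protease inhibitors. 10 μg of protein was run on SDS-PAGE under nonreducing conditions and blotted to PVDF. Blots were probed with anti-glutathione monoclonal antibody (1:1000, 3 h, room temperature), then HRP secondary, with ECL detection. Blots were stripped and reprobed for β-actin as a loading control.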

The subject of experiment [4] is U-937. The experiment is described as follows: Antiproliferative activity against human U937 cells after 72 hrs by MTT assay. It is filed as functional, cell-based. The following applies: U-937, 72 h. The method in brief: as §1
Experiment [5] can be described thus: Antiproliferative activity against human H441 cells after 72 hrs by MTT assay. Type of experiment: functional, cell-based. The following applies: NCI-H441, 72 h. The method in brief: as §1
In experiment [6] the test system is A549. The experiment is described as follows: Antiproliferative activity against human A549 cells after 72 hrs by MTT assay. Type of experiment: functional, cell-based. The following applies: A549, 72 h. The method in brief:
as §1

Experiment [7] in a line: Antiproliferative activity against human HCT 116 cells after 72 hrs by MTT assay. It is filed as functional, cell-based. The conditions noted are these: HCT-116, 72 h. The essentials: as §1
The test system of experiment [8] is HCT-15. The experiment is described as follows: Antiproliferative activity against human HCT-15 cells after 72 hrs by MTT assay. Type of experiment: functional, cell-based. The conditions noted are these: HCT-15, 72 h. The method in brief: as §1
The test system of experiment [9] is HT-29. The experiment is described as follows: Antiproliferative activity against human HT-29 cells after 72 hrs by MTT assay. Type of experiment: functional, cell-based. The following applies: HT-29, 72 h. The essentials:
as §1

Experiment [10] deals with OVCAR-3. Kind of experiment: Antiproliferative activity against human OVCAR-3 cells after 72 hrs by MTT assay. It is filed as functional, cell-based. The conditions noted are these: OVCAR-3, 72 h. The essentials:
as §1

The subject of experiment [11] is OVCAR-5. Kind of experiment: Antiproliferative activity against human OVCAR5 cells after 72 hrs by MTT assay. Type of experiment: functional, cell-based. The conditions noted are these: OVCAR-5, 72 h. The essentials:
as §1

Experiment [12] concerns PC-3. Kind of experiment: Antiproliferative activity against human PC-3 cells after 72 hrs by MTT assay. It is filed as functional, cell-based. The following applies: PC-3, 72 h. The method in brief: as §1

As for `CCN(CC)/[N+]([O-])=N/Oc1cc(O/N=[N+](\[O-])N2CCCC2CO)c([N+](=O)[O-])cc1[N+](=O)[O-]` (centres undefined), the Activity in experiment [1] was 3 mol/mol. Also, in experiment [2], the pIC50 is 5.74 and the TGI was 4 µM. Moreover, in experiment [3], the result was Active.
`CN(C)/[N+]([O-])=N/Oc1cc(O/N=[N+](\[O-])N2CCN(c3ncccn3)CC2)c([N+](=O)[O-])cc1[N+](=O)[O-]`: in experiment [1], the Activity was found to be 3.5 mol/mol. In [2], this molecule showed a pIC50 of 5.92 and a concentration for total growth inhibition (TGI) of 5 µM. For the same molecule, the outcome in experiment [3] was Active.
With `CCCOC(=O)N1CCN(/[N+]([O-])=N/Oc2cc(O/N=[N+](\[O-])N(C)C)c([N+](=O)[O-])cc2[N+](=O)[O-])CC1`, the Activity in experiment [1] was 3.7 mol/mol. Also, in experiment [2], the pIC50 is 5.80 and total growth inhibition (TGI) required 3.9 µM. In experiment [3], the outcome was Active.
In the same order, the values of `O=C(O)[C@@H]1CCCN1/[N+]([O-])=N/Oc1cc(O/N=[N+](\[O-])N2CCC[C@H]2C(=O)O)c([N+](=O)[O-])cc1[N+](=O)[O-]` are 3.5 mol/mol, 5.02, > 10 µM and “inactive”.
Consider `CCOC(=O)N1CCN(/[N+]([O-])=N/Oc2cc(O/N=[N+](\[O-])N(CC)CC)c([N+](=O)[O-])cc2[N+](=O)[O-])CC1`, for which the Activity in experiment [1] was found to be 3.1 mol/mol. In experiment [2], this molecule had a negative-log IC50 (pIC50) of 5.68 and a TGI of 5 µM. Further, in experiment [3], the result was Active.
Turning to `CCCCOC(=O)N1CCN(/[N+]([O-])=N/Oc2cc(O/N=[N+](\[O-])N(C)C)c([N+](=O)[O-])cc2[N+](=O)[O-])CC1`, in experiment [1], the Activity amounted to 3.1 mol/mol. Moreover, in [2], the pIC50 is 6.05 and total growth inhibition (TGI) required 2.7 µM. Besides, the result in experiment [3] was Active.
Turning to `CCN(CC)/[N+]([O-])=N/Oc1cc(O/N=[N+](\[O-])N(C)C)c([N+](=O)[O-])cc1[N+](=O)[O-]`, the Activity in [1] was 3.8 mol/mol. For the same molecule, in experiment [2], the negative-log IC50 (pIC50) is 6.00 and the TGI amounted to 2.3 µM. The result in [3] was Active.
Take `CC1CCCCN1/[N+]([O-])=N/Oc1cc(O/N=[N+](\[O-])N(C)C)c([N+](=O)[O-])cc1[N+](=O)[O-]` (centres undefined): the Activity in experiment [1] worked out at 3 mol/mol. In [2], this molecule showed a pIC50 of 5.82 and a TGI of 4.9 µM. Besides, the result in experiment [3] was Active.
As for `O=[N+]([O-])c1cc([N+](=O)[O-])c(O/N=[N+](\[O-])N2CCC[C@H]2CO)cc1O/N=[N+](\[O-])N1CCC[C@H]1CO`, the Activity in experiment [1] worked out at 2.5 mol/mol. In experiment [2], the pIC50 was 5.40 and the TGI was > 10 µM. In addition, the result in experiment [3] was Active.
Regarding `CCN(CC)C(=O)N1CCN(/[N+]([O-])=N/Oc2cc(O/N=[N+](\[O-])N(CC)CC)c([N+](=O)[O-])cc2[N+](=O)[O-])CC1`, the Activity in experiment [1] turned out to be 3 mol/mol. Also, in experiment [2], the pIC50 was 5.54 and the TGI is > 10 µM. Also, the result in experiment [3] was Active.
As to `CCOC(=O)N1CCN(/[N+]([O-])=N/Oc2cc(O/N=[N+](\[O-])N(C)C)c([N+](=O)[O-])cc2[N+](=O)[O-])CC1`, in experiment [1], the Activity amounted to 2.7 mol/mol. Also, the pIC50 in experiment [2] was 5.92; in [4], 5.89; in [5] it was 5.30; in experiment [6] it was 5.04; in experiment [7] it was 5.62; in experiment [8] it was 5.60. Besides, the pIC50 in [9] is 5.35; in experiment [10], 5.89; in experiment [11], 5.48; in experiment [12] it was 5.30. Moreover, the TGI in experiment [2] is 2 µM; in [4], 3 µM; in experiment [5], 7 µM; in experiment [6] it was > 30 µM; in experiment [7] it was 4 µM; in experiment [8] it was 4 µM. Further, the concentration for total growth inhibition (TGI) is 10 µM in experiment [9], 2.3 µM in experiment [10], 9 µM in [11] and 7 µM in experiment [12]. The result in experiment [3] was Active.
On to `CN(C)/[N+]([O-])=N/Oc1cc(O/N=[N+](\[O-])N2CCCC2)c([N+](=O)[O-])cc1[N+](=O)[O-]`, for which, in experiment [1], the Activity is 3.6 mol/mol. In experiment [2], this molecule gave a pIC50 of 5.64 and a TGI of 4.9 µM. In experiment [3], the result was Active.
Regarding `CN(C)/[N+]([O-])=N/Oc1cc(O/N=[N+](\[O-])N2CCCC2CO)c([N+](=O)[O-])cc1[N+](=O)[O-]` (centres undefined), in [1], the Activity amounted to 3 mol/mol. Moreover, the pIC50 is 6.00 in [2]; 6.10 in [4]; 5.68 in experiment [5]; 5.29 in [6]; 5.80 in experiment [7]; 5.77 in [8]. For the same molecule, the pIC50 in experiment [9] is 5.62; in experiment [10], 5.77; in experiment [11], 5.60; in experiment [12], 5.48. Besides, the TGI was 2 µM in [2]; 1.2 µM in experiment [4]; 4.5 µM in experiment [5]; 6 µM in experiment [6]; 3.6 µM in experiment [7]; 3.3 µM in experiment [8]. The TGI in experiment [9] was found to be 4.5 µM; in experiment [10], 3.8 µM; in experiment [11] it was 4 µM; in [12], 7 µM. For the same molecule, the outcome in experiment [3] was Active.
Turning to `CCN(CC)C(=O)N1CCN(/[N+]([O-])=N/Oc2cc(O/N=[N+](\[O-])N(C)C)c([N+](=O)[O-])cc2[N+](=O)[O-])CC1`, in experiment [1], the Activity is 3.5 mol/mol. In addition, in experiment [2], the pIC50 was 5.72 and total growth inhibition (TGI) required 4.9 µM. Also, the result in experiment [3] was Active.
For the molecule `CCOC(=O)N1CCN(/[N+]([O-])=N/Oc2cc(O/N=[N+](\[O-])N3CCN(C(=O)N(CC)CC)CC3)c([N+](=O)[O-])cc2[N+](=O)[O-])CC1`, the Activity in experiment [1] worked out at 2.9 mol/mol. For the same molecule, the pIC50 in [2] is 6.05; in experiment [4], 6.05; in experiment [5], 5.77; in experiment [6], 5.41; in experiment [7], 5.82; in [8] it was 5.80. The pIC50 in experiment [9] is 5.60; in experiment [10], 5.85; in experiment [11], 5.72; in [12], 5.48. Further, the TGI amounted to 3 µM in [2]; 3 µM in experiment [4]; 4 µM in [5]; 10 µM in experiment [6]; 4 µM in experiment [7]; 4.5 µM in experiment [8]. Moreover, the TGI was found to be 6.5 µM in experiment [9], 4 µM in [10], 5.5 µM in experiment [11] and 8 µM in experiment [12]. Also, in experiment [3], the outcome was Active.
As to `CNc1ccc(C(=O)Oc2cc(O/N=[N+](\[O-])N(C)C)c([N+](=O)[O-])cc2[N+](=O)[O-])cc1`, in experiment [1], the Activity is 1.4 mol/mol. Further, the TGI in experiment [2] is > 10 µM; in experiment [4] it was 5.5 µM; in experiment [5] it was > 10 µM; in experiment [6], > 10 µM; in experiment [7] it was > 10 µM; in experiment [8], > 10 µM. Further, the TGI in experiment [9] is > 10 µM; in [10] it was 9.5 µM; in [11], > 10 µM; in [12] it was > 10 µM. Further, the pIC50 in experiment [4] is 5.57; in experiment [5] it was 5.31; in [6] it was < 5.00; in experiment [7] it was 5.26; in [8], 5.24; in experiment [9] it was 5.15. For the same molecule, the pIC50 in experiment [10] was 5.30; in [11] it was 5.11; in [12] it was < 5.00. For the same molecule, the result in experiment [3] was Active.
Regarding `CN(C)/[N+]([O-])=N/Oc1cc(O/N=[N+](\[O-])N2CCCCC2)c([N+](=O)[O-])cc1[N+](=O)[O-]`, the Activity in [1] stood at 3.7 mol/mol. Also, in experiment [2], the pIC50 was 5.77 and total growth inhibition (TGI) required 4.9 µM. Besides, the result in [3] was Active.
